Source: PubChem BioAssay
SR-BI HDL uptake = inhibitors of SR-BI mediated HDL lipid uptake, primary screen, ldlA[mSR-BI] cells, fluorescence, single point; Scavenger receptor class B member 1 (Mus musculus), Q61009; ldlA[mSR-BI] CHO cells, DiI-HDL uptake fluorescence, 3 h; inhibition, % at 12.5 µM; actives 0.96% (n = 320,000); AID 488896, 2010;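 active = mean replicate inhibition of at least 70% and a set share of replicates each scoring 70 or more; inconclusive = meets just one of the two criteria; inactive = fails both criteria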;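 also: 0% = median of neutral control wells and 100% = median of positive control wells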
GSK3beta inhib = human GSK3beta kinase inhibitors, primary screen, biochemical, cell-free homogeneous, HTS; Glycogen synthase kinase-3 beta (Homo sapiens), P49841; GST-GSK3beta kinase, ADP-Glo luminescence, 60 min; hits give low values; activity score (negative = inhibition), % at 10 µM; actives 0.038% (n = 300,000);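 active = more than half of replicate wells score below -50%, meaning over 50% inhibition versus plate controls; inconclusive = some replicates but at most half score below -50%; inactive = no replicate scores below -50%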;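 also: 0% = median DMSO wells and -100% = median GW8510 positive control wells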
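Test system: GST-tagged human GSK3beta kinase, cell-free; evaluation: activity score scaled between in-plate DMSO and GW8510 controls; measured by: ADP-Glo luminescence; incubation: 60 min reaction, RT; benchmarks: DMSO and 20 µM GW8510; reagent: peptide substrate plus 25 µM ATP (final); medium: Tris/MgCl2 kinase buffer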
SR-BI DiI-HDL act = activators of SR-BI mediated DiI-HDL uptake, primary screen, ldlA[mSR-BI] CHO cells, DiI fluorescence; 3 h; 100 = double the neutral-control signal; activation, % at 12.5 µM; actives 0.096% (n = 320,000); AID 504775, 2011;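 active = mean replicate activation of at least 60% and every replicate at or above 60%; inconclusive = mean or all-replicate condition met, but not both; inactive = mean below 60% and not all replicates reaching 60%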;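 also: 0% = median plate neutral-control signal and 100% = twice that signal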
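Test system: SR-BI-overexpressing, LDLR-lacking CHO cells; Also added: labelled HDL, 10 µg/mL; Measured by: bottom-read cell fluorescence after medium removal, ex 550/em 595 nm; Timing: 3 h uptake period with compound, 37 °C; Buffer or medium: F12, 0.5% BSA, 25 mM HEPES; Doses: single compound concentration, delivered by pin transfer.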
GSK3A inh = blockers of GSK3A enzyme activity – biochemical, luminescence, cell-free homogeneous, HTS, primary screen. inhibition, % at 10 µM. GSK-3 alpha kinase, ADP-Glo luminescence, 60 min. AID 2650, 2010. Glycogen synthase kinase-3 alpha (Homo sapiens), P49840. actives 0.1% (n = 320,000);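 active = more than half of replicates show inhibition above 20%; inconclusive = some but at most half of replicates above 20% inhibition; inactive = no replicate shows inhibition above 20%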;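 also: GST-tagged GSK-3 alpha with peptide substrate and 25 µM ATP; 0% = DMSO neutral wells and 100% = GW8510 positive control wells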
CDK5 inh = inhibitors of human CDK5/p35 kinase, primary screen, biochemical, single concentration. actives 0.01% (n = 330,000). inhibition, % at 10 µM. Recombinant CDK5/p35, ADP-Glo luminescence, 60 min. Cyclin-dependent kinase 5 (Homo sapiens) + Cyclin-dependent kinase 5 activator 1 (Homo …. AID 488839, 2010;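 active = highest replicate inhibition of at least 50% and at least 75% of replicates reaching 50%; inconclusive = only one of the two criteria met; inactive = both criteria failed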;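 also: plate controls were DMSO neutral control for no effect and GW8510 at 10 µM for full effect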
Target sequence (Q00535 whole entry, looked up): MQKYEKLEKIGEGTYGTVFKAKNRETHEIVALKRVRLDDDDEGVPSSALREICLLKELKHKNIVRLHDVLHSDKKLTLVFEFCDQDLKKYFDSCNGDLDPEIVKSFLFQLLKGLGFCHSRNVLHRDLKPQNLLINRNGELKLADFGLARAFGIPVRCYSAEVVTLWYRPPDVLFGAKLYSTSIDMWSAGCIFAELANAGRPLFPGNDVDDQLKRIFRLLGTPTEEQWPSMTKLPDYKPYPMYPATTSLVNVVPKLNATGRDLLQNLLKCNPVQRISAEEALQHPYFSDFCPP
Target sequence (Q15078 whole entry, looked up): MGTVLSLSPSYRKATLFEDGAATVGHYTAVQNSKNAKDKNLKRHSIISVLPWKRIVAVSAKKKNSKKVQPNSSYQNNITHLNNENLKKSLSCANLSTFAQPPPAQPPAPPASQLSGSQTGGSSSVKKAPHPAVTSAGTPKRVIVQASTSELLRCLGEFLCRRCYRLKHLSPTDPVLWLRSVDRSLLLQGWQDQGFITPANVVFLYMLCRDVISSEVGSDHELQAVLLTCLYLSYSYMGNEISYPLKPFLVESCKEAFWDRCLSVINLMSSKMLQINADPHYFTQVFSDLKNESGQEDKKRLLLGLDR
Starred values were filed as active, the others as inactive; i = inactive; ? = inconclusive; . = no result given. The list is not random: actives were taken first. Their share in the collection is about 1.1%.

SMILES	SR-BI HDL uptake	GSK3beta inhib	SR-BI DiI-HDL act	GSK3A inh	CDK5 inh
COCC1=C(C(=O)OC(C)OC(=O)OC(C)C)N2C(=O)[C@@H](NC(=O)/C(=N\OC)c3csc(N)n3)[C@H]2SC1 (some centres not stated)	87.8*	0.1	-87.8	-1.2	3.2
NNC(=O)c1ccc(N2CCc3ccccc32)c([N+](=O)[O-])c1	78.6*	2.3	-78.6	0.3	-1.8
COC(=O)c1cc(NC(=O)/C=C/c2ccccc2)ccc1O	.	-0.5	.	-2.0	.
O=C(NNC(=O)c1ccc2ccccc2c1O)c1cccs1	105.8*	0.5	-105.8	-0.9	1.9
O=C(NNC(=O)c1cc2ccccc2o1)c1ccc(Cl)cc1	i	-1.5	510.5*	1.7	0.4
CCCCOC(=O)Nc1ccc(S(=O)(=O)Nc2onc(C)c2C)cc1	-3.4	1.3	3.4	-0.8	-5.5
Nc1nc(-c2ccccc2)c(N=Nc2ccc(Cl)cc2)s1	86.0*	0.4	-86.0	0.1	-1.1
COc1ccc(C(=O)NNc2ccccc2)cc1	-2.8	0.3	2.8	-1.1	0.0
O=C(c1ccncc1)N1N=C(c2ccc(Br)cc2)CC1c1ccccc1O (configuration not stated)	75.0*	4.0	-75.0	-2.1	-1.5
CCOc1c(C)cnc2c1c(=O)n(Cc1ccccc1F)c(=O)n2C	-0.1	-1.2	0.1	.	-1.1
COc1ccc(-c2c(C)nc(N)nc2-c2ccc(OCc3ccc(C)cc3)cc2O)cc1OC	15.2	2.2	-15.2	-1.0	-2.3
COc1ccc(-c2nc(NC(=O)c3ccccc3)sc2-c2ccc([N+](=O)[O-])cc2)cc1	78.5*	-3.5	-78.5	-1.3	0.1
COc1ccccc1N1CCN(C(=O)CCC(=O)N2CCN(c3ccccc3OC)CC2)CC1	70.3*	-2.4	-70.3	0.2	-1.1
Cc1ccc(S(=O)(=O)N2CCN(C(=O)c3c(C)nn(-c4ccccc4)c3Cl)CC2)cc1	2.4	2.3	-2.4	.	-3.1
Cc1ccsc1C1C2=C(CCCC2=O)Nc2ncnn21 (configuration not stated)	-3.8	-8.6	3.8	20.8	-0.3
COc1cc(C(=O)NCCC(C)C)c([N+](=O)[O-])cc1OC	82.2*	-1.1	-82.2	7.2	0.9
O=C(Nc1ccccn1)C1CCN(S(=O)(=O)c2ccc(Cl)cc2)CC1	-13.5	-1.0	13.5	-0.6	-0.2
Oc1nc(Nc2cccc(Cl)c2)sc1/C=C1\C=Nc2ccccc21	25.4	0.2	-25.4	-1.6	-0.9
O=S(=O)(Nc1nc2ccccc2nc1Nc1ccc(N2CCOCC2)cc1)c1cc(Cl)ccc1Cl	72.8*	4.7	-72.8	1.3	-2.2
CCOc1ccc(C(C)=O)cc1COC(=O)c1ccc2c(c1)NC(=O)CS2	80.1*	.	-80.1	.	-1.0
C[C@H](NC(=O)c1ccccc1)C(=O)N1CCN(c2ccccc2)CC1	.	-6.0	.	-1.4	-1.8
CCN(CC)c1ccc(-n2cc3c(=O)n(C)c(=O)n(C)c3c2)cc1	73.5*	1.6	-73.5	-2.2	0.4
CCc1nn(C(C)C(=O)NCCN2CCCCCC2)c(=O)c2cc3occc3n12 (configuration not stated)	-17.9	-0.1	17.9	-1.7	-1.2
COC(=O)c1cn(C(=O)/C=C/c2ccc(OC)c(OC)c2)c2ccccc12	92.6*	-0.9	-92.6	-0.9	0.7
COc1cc(/C=N/NC(=O)C2C3CCCCC32C)cc(Br)c1O (configuration not stated)	17.7	3.4	-17.7	1.8	-1.6
SMILES	SR-BI HDL uptake	GSK3beta inhib	SR-BI DiI-HDL act	GSK3A inh	CDK5 inh
O=C(N/N=C\c1c(O)ccc2ccccc12)c1ccc(O)cc1	93.9*	1.6	-93.9	-3.3	1.5
Cc1cccc(/C=N\NC(=O)c2ccc(Cl)cc2)c1O	140.8*	2.5	-140.8	-1.5	2.2
COc1ccc(C(=O)CSC2=C(C#N)C3(CCCCC3)C(C#N)=C(N)N2)cc1	71.9*	0.8	-71.9	-2.0	-0.5
COc1ccc(C(C)NC(=O)CC23CC4CC(CC(C4)C2)C3)cc1 (configuration not stated)	11.1	1.8	-11.1	-1.1	-0.1
CCCOc1cc(N(CC)CC)ccc1/C=C(/C#N)c1nc2ccc(C)cc2[nH]1	89.4*	2.6	-89.4	-0.5	-0.2
O=C(N/N=C/c1c(O)ccc2ccccc12)c1ccc(Br)o1	124.3*	-0.5	-124.3	0.5	-1.6
Cc1ccc(C)c2sc(NC(=O)c3ccc(N4CCCCC4)c([N+](=O)[O-])c3)nc12	71.2*	2.3	-71.2	-3.0	-4.7
Nc1nc(NCCc2ccccc2)nc(NCCO)c1[N+](=O)[O-]	2.5	-0.7	-2.5	93.3*	10.8
COc1ccc(/C=C/C(=O)NC(=S)Nc2ccc(S(=O)(=O)N=C(N)N)cc2)cc1OC	-286.0	1.3	286.0*	-1.6	0.6
COc1ccc(NC(=O)Nc2sc(=S)n(C)c2C)cc1	5.9	2.0	-5.9	-0.6	0.5
O=C(c1cc(-c2ccccc2Cl)nc2ccccc12)N1CCN(c2ccccc2O)CC1	12.8	2.8	-12.8	-0.7	-2.8
C#Cc1ccc([C@H]2C=C(C(=O)N3CCN(Cc4ccccc4)CC3)O[C@@H](OCc3ccc(CO)cc3)C2)cc1	-14.5	-0.1	14.5	-0.9	0.3
COc1cc(-c2ccc3sc(-c4ccsc4)c(C#CCO)c3c2)cc(OC)c1OC	68.8	.	-68.8	0.7	-3.5
CN(CC(=O)Nc1cccc(F)c1)C(=O)CCc1nc2sc3c(c2c(=O)[nH]1)CCCC3	22.1	-1.1	-22.1	-1.2	-9.6
O=C(C1=C[C@@H](c2ccc(Br)cc2)C[C@@H](OCc2ccc(CO)cc2)O1)N1CCN(Cc2ccccc2)CC1	-62.8	2.4	62.8*	0.0	2.7
S=C(Nc1ccc(Cl)cc1)c1nc2ccccc2[nH]1	123.3*	-2.1	-123.3	1.0	1.3
CON/C=C(\C=Nc1ccc(C(F)(F)F)cc1)c1ncc(C(F)(F)F)cc1Cl	39.6	-1.1	-39.6	-3.6	-0.6
O=C(/C(=C\c1ccccc1)c1nc2ccccc2[nH]1)c1ccc(Cl)cc1	7.5	-2.2	-7.5	-0.3	-0.2
O=C(Cc1ccc([N+](=O)[O-])cc1)N/N=C/c1cccs1	0.4	1.6	-0.4	-0.2	-1.4
O=C(N/N=C/c1c(O)ccc2ccccc12)Nc1ccccc1	.	-2.1	.	-7.5	.
NC(=S)NN=C1C2CC3CC(C2)CC1C3	78.5*	0.1	-78.5	-1.6	-0.2
